Here are results for 16 molecules from PubChem BioAssay.

The nature of experiment [1]: Her2 expression decrease, cell viability multiplex – SKBR3 breast tumor cells, AlphaScreen, ATP viability, primary screen (AID 461;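 active = Her2 level under about 52% in both replicate screens, with viability over 70% of control, limit read from the data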;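 as to Her2 level: lower value means less Her2 protein in the cells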;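 as to viability: percent of carrier control wells set as 100% viability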). Particulars: SKBR3 Her2 protein level, 18-24 h, measured here: SKBR3 viability, ATP luminescence, at 10 µM. (In Alpha technology, singlet oxygen from a donor bead excites a nearby acceptor bead.)
In experiment [2] the target is Receptor tyrosine-protein kinase erbB-2 (Homo sapiens) (UniProt P04626). Described as above. The following applies: 18-24 h, at 10 µM, stronger effect = lower value.
Receptor tyrosine-protein kinase erbB-2 (Homo sapiens), sequence (P04626 whole entry, looked up): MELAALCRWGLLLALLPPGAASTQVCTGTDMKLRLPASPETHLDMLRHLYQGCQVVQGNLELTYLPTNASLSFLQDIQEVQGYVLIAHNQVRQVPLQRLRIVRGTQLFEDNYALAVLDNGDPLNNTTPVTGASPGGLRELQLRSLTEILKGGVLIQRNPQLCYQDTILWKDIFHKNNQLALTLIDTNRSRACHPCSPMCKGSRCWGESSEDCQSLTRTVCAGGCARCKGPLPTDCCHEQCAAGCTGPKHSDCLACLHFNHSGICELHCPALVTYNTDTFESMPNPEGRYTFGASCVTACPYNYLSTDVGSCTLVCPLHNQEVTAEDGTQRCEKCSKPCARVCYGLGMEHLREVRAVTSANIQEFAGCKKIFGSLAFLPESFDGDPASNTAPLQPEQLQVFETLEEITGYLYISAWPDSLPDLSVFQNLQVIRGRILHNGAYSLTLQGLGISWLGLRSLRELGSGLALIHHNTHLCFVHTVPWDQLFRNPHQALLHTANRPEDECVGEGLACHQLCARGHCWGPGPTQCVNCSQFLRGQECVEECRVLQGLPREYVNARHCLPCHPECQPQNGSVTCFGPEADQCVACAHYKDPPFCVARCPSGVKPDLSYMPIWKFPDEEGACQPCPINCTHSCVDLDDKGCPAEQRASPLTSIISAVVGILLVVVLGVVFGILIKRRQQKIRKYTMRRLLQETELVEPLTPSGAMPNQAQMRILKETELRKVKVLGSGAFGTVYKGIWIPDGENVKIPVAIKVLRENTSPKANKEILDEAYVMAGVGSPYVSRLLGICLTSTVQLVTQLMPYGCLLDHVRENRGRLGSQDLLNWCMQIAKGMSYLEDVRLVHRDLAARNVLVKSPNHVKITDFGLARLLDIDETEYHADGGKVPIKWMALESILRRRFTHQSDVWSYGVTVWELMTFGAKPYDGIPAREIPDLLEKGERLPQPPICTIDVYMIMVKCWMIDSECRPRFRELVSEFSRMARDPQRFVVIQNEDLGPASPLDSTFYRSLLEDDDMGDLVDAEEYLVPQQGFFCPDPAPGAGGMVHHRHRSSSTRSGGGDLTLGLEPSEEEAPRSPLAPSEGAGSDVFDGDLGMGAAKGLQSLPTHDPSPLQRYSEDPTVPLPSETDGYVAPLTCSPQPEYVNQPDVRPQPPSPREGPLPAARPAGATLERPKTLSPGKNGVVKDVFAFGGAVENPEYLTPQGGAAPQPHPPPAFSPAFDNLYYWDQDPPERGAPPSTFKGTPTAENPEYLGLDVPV
Experiment [3] can be described thus: reduced viability of SK-BR-3 breast cancer cells – cell-based, 24 h, human, pilot screen (AID 572).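 Also: compound exposure lasted between 18 and 24 h rather than exactly 24 h; 100% = carrier-treated control wells.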 The following applies: SK-BR-3 viability, CellTiter-Glo luminescence, at 10 µM, stronger effect = lower value. (In ATP-based viability assays light output follows the ATP content of the culture.)
Experiment [4] can be described thus: HUVEC growth inhibition – cell-based, human, primary screen (AID 575;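 active = viability at or below 30% in both replicate assays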;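 also: 100% = median of untreated cell wells with 0.1% DMSO on each plate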). The following applies: HUVEC proliferation, CellTiter-Glo luminescence, 72 h; at 10 µM; stronger effect = lower value. The procedure, abridged:
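System – primary HUVEC, no more than 12 passages · Medium – Low-serum (2% FBS) EBM, supplemented · Times – 72 h exposure, 37 °C, 5% CO2, 30 min RT equilibration · Measured by – luminescent ATP assay · Read-out – % viability relative to median vehicle-well signal on each plate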

The nature of experiment [5]: H69AR cell proliferation blockers – human, duplicate replicates, primary screen (AID 580;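 active = viability at or under a set limit in both replicates, limit being median viability minus 3 SD, cut at about 48% in these data, passing the limit was not always enough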;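 also: 100% = mean luminescence of untreated wells and 0% = no signal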). The following applies: H69AR lung tumor cells viability, ATP luminescence, 72 h; at 10 µM; stronger effect = lower value.
Experiment [6] in a line: MRP1 drug-resistance reversers in H69AR cells – cell-based, doxorubicin co-treatment, pilot screen (AID 601;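 active = viability loss from added drug above about 55%, and viability with drug at most 40%, in both replicates, limit read from the data, passing the limit was not always enough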). The following applies: CellTiter-Glo, 72 h, at 10 µM; for differential viability (reversal): stronger effect = higher value.
Experiment [7] can be described thus: yeast transport mutant growth inhibition pilot in 384-well plates, post-Golgi transport modulator project (AID 636; in the data active = inhibition above about 31%). Particulars: absorbance 615 nm, about 18 h, stronger effect = higher value.
The nature of experiment [8]: growth suppression of yeast trafficking mutant, preliminary HTS, modulators of trafficking downstream of Golgi apparatus project, 1536-format plate, OD 615 nm (AID 637; in the data active = inhibition above about 30%). Particulars: yeast transport mutant growth, absorbance 615 nm, 18 h; stronger effect = higher value.
Setting [9] is: H69AR cells + 2 uM doxorubicin, measured here: viability with 2 uM doxorubicin, stronger effect = lower value.
Setting [10] is: H69AR cells, compound alone cytotoxicity.

Calls of active or inactive are those of the source.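 The calls were made as follows, unless noted: active = viability at or below 10% of carrier control in both of two separate runs; inconclusive = viability at or below 10% in only one of the two runs; inactive = the rest.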

Usually viability stands for a read-out of living cells in per cent, often relative to untreated cells. What is called inhibition is the drop in the measured response relative to a control, in per cent. As to `Cc1ccccc1NC(=O)C1CCN(c2cnccn2)CC1`, the viability in experiment [1] was 98.5%; in experiment [3], 98.5% (inactive); in experiment [4], 89.2% (inactive); in experiment [5], 101% (inactive); in experiment [6] (setting [9]) it was 92.2%; in experiment [6] (setting [10]), 101%. Besides, the Her2 level in experiment [2] was 103% (inactive). Further, the differential viability (reversal) in experiment [6] (H69AR cells + 2 uM doxorubicin) was 8.59% (inactive). For the same molecule, the inhibition in experiment [7] was -7.07% (inactive); in experiment [8] it was -5.48% (inactive).

On to `COCCCNC(=O)C1CCCN(C(=O)Nc2ccc(OC)cc2)C1` (stereo not given), for which the viability in experiment [1] is 98%; in experiment [3] it was 98% (inactive); in experiment [4], 100% (inactive); in experiment [5], 90.4% (inactive); in experiment [6] (setting [9]), 83.6%; in experiment [6] (setting [10]), 90.4%. The Her2 level in experiment [2] was 89% (inactive). For the same molecule, the differential viability (reversal) in experiment [6] (H69AR cells + 2 uM doxorubicin) is 6.8% (inactive). Further, the inhibition in experiment [7] was -7.03% (inactive); in experiment [8] it was 1.83% (inactive).

In the case of `Cc1cc(C)c(-c2cc(C(=O)Nc3c(C)n(C)n(-c4ccccc4)c3=O)[nH]n2)c(O)c1`, the viability was 99.5% in experiment [1]; 99.5% (inactive) in experiment [3]; 97.5% (inactive) in experiment [4]; 105% (inactive) in experiment [5]; 100% in experiment [6] (setting [9]); 105% in experiment [6] (setting [10]). In addition, the Her2 level in experiment [2] was 98% (inactive). Moreover, the differential viability (reversal) in experiment [6] (H69AR cells + 2 uM doxorubicin) was 4.32% (inactive). The results for the inhibition in experiment [7] and in experiment [8] were -1.97% (inactive) and -5.09% (inactive), respectively.

Consider `CC(=O)Nc1ccc(S(=O)(=O)NCC2CCC(C(=O)NCCCN3CCCC3=O)CC2)cc1` (stereo not given), for which the viability in experiment [1] is 107%; in experiment [3], 107% (inactive); in experiment [4], 92.4% (inactive); in experiment [5] it was 94.3% (inactive); in experiment [6] (setting [9]) it was 87.8%; in experiment [6] (setting [10]) it was 94.3%. The Her2 level in experiment [2] was 91.5% (inactive). Further, the differential viability (reversal) in experiment [6] (H69AR cells + 2 uM doxorubicin) is 6.51% (inactive). Besides, the inhibition in experiment [7] is -4.13% (inactive); in experiment [8], 1.45% (inactive).

Take `CCSc1nc2c(c(=O)n1CC)SC(C)C2` (stereo not given): the viability is 102% in experiment [1]; 102% (inactive) in experiment [3]; 111% (inactive) in experiment [4]; 94.1% (inactive) in experiment [5]; 87.7% in experiment [6] (setting [9]); 94.1% in experiment [6] (setting [10]). Further, in experiment [2], the Her2 level was 86.5% (inactive). Moreover, the differential viability (reversal) in experiment [6] (H69AR cells + 2 uM doxorubicin) was 6.39% (inactive). Moreover, the figures for the inhibition in experiment [7] and in experiment [8] were -5.47% (inactive) and 6.07% (inactive), respectively.

For `Cc1cccc(NC(=O)COc2ccc(Br)cc2)n1`, the viability in experiment [1] is 126%; in experiment [3], 126% (inactive); in experiment [4] it was 90.5% (inactive); in experiment [5] it was 99.4% (inactive); in experiment [6] (setting [9]), 92.4%; in experiment [6] (setting [10]), 99.4%. Moreover, in experiment [2], the Her2 level is 110% (inactive). The differential viability (reversal) in experiment [6] (H69AR cells + 2 uM doxorubicin) was 6.92% (inactive). For the same molecule, the figures for the inhibition in experiment [7] and in experiment [8] were -5.19% (inactive) and 11% (inactive), respectively.

`COc1nc(N2CCOCC2)nc(-n2cccc2)n1`: the viability in experiment [1] was 94.5%; in experiment [3] it was 94.5% (inactive); in experiment [4], 90.6% (inactive); in experiment [5], 87.4% (inactive); in experiment [6] (setting [9]) it was 73.6%; in experiment [6] (setting [10]), 87.4%. Moreover, in experiment [2], the Her2 level is 86.5% (inactive). For the same molecule, the differential viability (reversal) in experiment [6] (H69AR cells + 2 uM doxorubicin) is 13.8% (inactive). Moreover, the values for the inhibition in experiment [7] and in experiment [8] were -4.08% (inactive) and -5.09% (inactive), respectively.

Consider `Cn1c(=O)c2c(nc(Oc3ccc4c(c3)OCO4)n2Cc2ccc(F)cc2)n(C)c1=O`, for which the viability in experiment [1] is 79.5%; in experiment [3], 79.5% (inactive); in experiment [4], 72.1% (inactive); in experiment [5], 74.7% (inactive); in experiment [6] (setting [9]), 83%; in experiment [6] (setting [10]) it was 74.7%. In experiment [2], the Her2 level was 74.5% (inactive). The differential viability (reversal) in experiment [6] (H69AR cells + 2 uM doxorubicin) is -8.34% (inactive). Also, the inhibition in experiment [7] was -2.84% (inactive); in experiment [8], 3.49% (inactive).

Regarding `CC(C)C1N=C2c3ccccc3N=C(SCc3cc(=O)n4ccccc4n3)N2C1=O` (stereo not given), the viability was 89% in experiment [1]; 89% (inactive) in experiment [3]; 97.6% (inactive) in experiment [4]; 80.1% (inactive) in experiment [5]; 101% in experiment [6] (setting [9]); 80.1% in experiment [6] (setting [10]). In addition, the Her2 level in experiment [2] is 135% (inactive). For the same molecule, in experiment [6] (H69AR cells + 2 uM doxorubicin), the differential viability (reversal) was -20.5% (inactive). Also, the inhibition is 2.24% (inactive) in experiment [7] and -3.67% (inactive) in experiment [8].

Consider `C=CCSc1nc2c(c(=O)[nH]c(=O)n2C)n1C(C)C`, for which the viability in experiment [1] is 85.5%; in experiment [3], 85.5% (inactive); in experiment [4] it was 88.9% (inactive); in experiment [5], 106% (inactive); in experiment [6] (setting [9]), 88.2%; in experiment [6] (setting [10]), 106%. Moreover, the Her2 level in experiment [2] is 89% (inactive). Besides, the differential viability (reversal) in experiment [6] (H69AR cells + 2 uM doxorubicin) is 17.9% (inactive). For the same molecule, the inhibition is -2.63% (inactive) in experiment [7] and -1.64% (inactive) in experiment [8].

Turning to `CCn1nc(NC(=O)c2cccnc2)c2cc3ccccc3nc21`, the viability in experiment [1] was 90%; in experiment [3], 90% (inactive); in experiment [4] it was 84.4% (inactive); in experiment [5], 89.8% (inactive); in experiment [6] (setting [9]), 74.6%; in experiment [6] (setting [10]), 89.8%. For the same molecule, the Her2 level in experiment [2] is 70.5% (inactive). Besides, in experiment [6] (H69AR cells + 2 uM doxorubicin), the differential viability (reversal) was 15.2% (inactive). Further, the inhibition in experiment [7] is -8.38% (inactive); in experiment [8], -3.17% (inactive).

Turning to `Cc1nc2sc(C(c3cccc(F)c3)N3CCCCC3)c(O)n2n1` (stereo not given), the viability in experiment [1] was 109%; in experiment [3] it was 109% (inactive); in experiment [4], 95.1% (inactive); in experiment [5], 99.5% (inactive); in experiment [6] (setting [9]), 88.6%; in experiment [6] (setting [10]), 99.5%. Also, the Her2 level in experiment [2] is 80% (inactive). Also, the differential viability (reversal) in experiment [6] (H69AR cells + 2 uM doxorubicin) is 10.9% (inactive). Besides, the inhibition in experiment [7] is -4.79% (inactive); in experiment [8], -4.92% (inactive).

Consider `COC(=O)c1cccc(S(=O)(=O)N2CCN(c3nc4ccccc4s3)CC2)c1`, for which the viability in experiment [1] was 83%; in experiment [3] it was 83% (inactive); in experiment [4], 87.8% (inactive); in experiment [5] it was 81% (inactive); in experiment [6] (setting [9]), 72.3%; in experiment [6] (setting [10]), 81%. Also, in experiment [2], the Her2 level was 92.5% (inactive). Besides, the differential viability (reversal) in experiment [6] (H69AR cells + 2 uM doxorubicin) was 8.71% (inactive). In addition, the figures for the inhibition in experiment [7] and in experiment [8] were 0.67% (inactive) and -2.42% (inactive), respectively.

Regarding `O=C(COc1ccccc1)Nc1ccc(-c2nnc(-c3ccco3)o2)cc1`, the viability in experiment [1] was 128%; in experiment [3], 128% (inactive); in experiment [4], 102% (inactive); in experiment [5] it was 95.5% (inactive); in experiment [6] (setting [9]) it was 86.8%; in experiment [6] (setting [10]), 95.5%. Besides, in experiment [2], the Her2 level was 108% (inactive). In experiment [6] (H69AR cells + 2 uM doxorubicin), the differential viability (reversal) is 8.73% (inactive). Moreover, the inhibition in experiment [7] is -6.97% (inactive); in experiment [8] it was -1.15% (inactive).

As to `O=C(Nc1cccc(C(=O)N2CCOCC2)c1)c1cccnc1`, the viability in experiment [1] was 99.5%; in experiment [3], 99.5% (inactive); in experiment [4], 91% (inactive); in experiment [5], 91.2% (inactive); in experiment [6] (setting [9]), 100%; in experiment [6] (setting [10]), 91.2%. The Her2 level in experiment [2] is 118% (inactive). In addition, the differential viability (reversal) in experiment [6] (H69AR cells + 2 uM doxorubicin) is -9.23% (inactive). Moreover, the values for the inhibition in experiment [7] and in experiment [8] were -6.18% (inactive) and -3.11% (inactive), respectively.

On to `COc1ccc(C(=O)c2ccccc2)c(O)c1`, for which the viability in experiment [1] is 86.5%; in experiment [3] it was 86.5% (inactive); in experiment [4], 97.7% (inactive); in experiment [5], 106% (inactive); in experiment [6] (setting [9]), 92%; in experiment [6] (setting [10]) it was 106%. Besides, the Her2 level in experiment [2] was 110% (inactive). The differential viability (reversal) in experiment [6] (H69AR cells + 2 uM doxorubicin) was 13.6% (inactive). Also, the inhibition was -3.33% (inactive) in experiment [7] and 22.7% (inactive) in experiment [8].
